Measured values taken from ChEMBL document CHEMBL4428050, “Design, Synthesis, and Biological Evaluation of Substituted Pyrimidines as Potential Phosphatidylinositol 3-Kinase (PI3K) Inhibitors” (J Med Chem, 2016).

Assays:
[1] = Inhibition of PI3K p110alpha/p85 (unknown origin) using PIP2/ATP as substrate after 1 hr by kinase glo luminescent assay; set-up: species or system Homo sapiens
In short: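 PI3K p110α activity read by Kinase-Glo Plus luminescence. IC50 is the mean of triplicate measurements.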

Bel-7402 = experiment: Antiproliferative activity against human Bel7402 cells after 72 hrs by CCK8 assay; type: functional, cell-based; conditions: Bel-7402, 72 h
DU-145 = experiment: Antiproliferative activity against human DU145 cells after 72 hrs by CCK8 assay; type: functional, cell-based
PANC-1 = experiment: Antiproliferative activity against human PANC1 cells after 72 hrs by CCK8 assay; type: functional, cell-based; conditions: Homo sapiens, PANC-1, 72 h
BGC-823 = experiment: Antiproliferative activity against human BGC823 cells after 72 hrs by CCK8 assay; type: functional, cell-based
HT-1080 = experiment: Antiproliferative activity against human HT1080 cells after 72 hrs by CCK8 assay; type: functional, cell-based; conditions: HT-1080, 72 h
A-431 = experiment: Antiproliferative activity against human A431 cells after 72 hrs by CCK8 assay; type: functional, cell-based; conditions: Homo sapiens, A-431, 72 h
MCF7 = experiment: Antiproliferative activity against human MCF7 cells after 72 hrs by CCK8 assay; type: functional, cell-based
NCI-N87 = experiment: Antiproliferative activity against human NCI-N87 cells after 72 hrs by CCK8 assay; type: functional, cell-based
Huh-7 = experiment: Antiproliferative activity against human HuH7 cells after 72 hrs by CCK8 assay; type: functional, cell-based; conditions: Huh-7, 72 h
U-937 = experiment: Antiproliferative activity against human U937 cells after 72 hrs by CCK8 assay; type: functional, cell-based
A549 = experiment: Antiproliferative activity against human A549 cells after 72 hrs by CCK8 assay; type: functional, cell-based
MOLT-4 = experiment: Antiproliferative activity against human MOLT4 cells after 72 hrs by CCK8 assay; type: functional, cell-based
K562 = experiment: Antiproliferative activity against human K562 cells after 72 hrs by CCK8 assay; type: functional, cell-based
SGC-7901 = experiment: Antiproliferative activity against human SGC7901 cells after 72 hrs by CCK8 assay; type: functional, cell-based; conditions: SGC-7901, 72 h
HeLa = experiment: Antiproliferative activity against human HeLa cells after 72 hrs by CCK8 assay; type: functional, cell-based
SK-BR-3 = experiment: Antiproliferative activity against human SK-BR-3 cells after 72 hrs by CCK8 assay; type: functional, cell-based; conditions: SK-BR-3, 72 h

SMILES	IC50 [1]	IC50 (DU-145; Homo sapiens, DU-145, 72 h)	IC50 (BGC-823; Homo sapiens, BGC-823, 72 h)	IC50 (MCF7; Homo sapiens, MCF7, 72 h)	IC50 (U-937; Homo sapiens, U-937, 72 h)	IC50 (A549; Homo sapiens, A549, 72 h)	IC50 (MOLT-4; Homo sapiens, MOLT-4, 72 h)	IC50 (K562; Homo sapiens, K562, 72 h)	IC50 (HeLa; Homo sapiens, HeLa, 72 h)	also measured
C[C@@H]1CN(c2cc(-c3cnc(N)cc3C(F)(F)F)nc(N3C[C@@H](C)O[C@@H](C)C3)n2)C[C@H](C)O1	> 10 µM	–	–	–	–	–	–	–	–	–
Nc1cc(C(F)(F)F)c(-c2cc(N3CCOCC3)nc(N3C[C@H]4C[C@@H]3CO4)n2)cn1	0.06 µM	2.38 µM	2.44 µM	2.54 µM	0.72 µM	3.05 µM	1.14 µM	2.4 µM	1.76 µM	IC50 (Bel-7402): 2.79 µM; IC50 (PANC-1): 2.78 µM; IC50 (HT-1080): 2.72 µM; IC50 (A-431): 1.79 µM; IC50 (NCI-N87; Homo sapiens, NCI-N87, 72 h): 1.41 µM; IC50 (Huh-7): 2.93 µM; IC50 (SGC-7901): 2.3 µM
C[C@@H]1CN(c2nc(-c3cnc(N)cc3C(F)(F)F)cc(N3CCOCC3)n2)C[C@H](C)O1	0.091 µM	1.41 µM	1.41 µM	1.41 µM	0.57 µM	1.89 µM	0.42 µM	2.68 µM	1.81 µM	IC50 (Bel-7402): 1.64 µM; IC50 (PANC-1): 1.38 µM; IC50 (HT-1080): 1.98 µM; IC50 (A-431): 2.29 µM; IC50 (NCI-N87; Homo sapiens, NCI-N87, 72 h): 0.52 µM; IC50 (Huh-7): 1.21 µM; IC50 (SGC-7901): 1.24 µM
Nc1cc(C(F)(F)F)c(-c2cc(N3CCOCC3)nc(NCCN3CCOCC3)n2)cn1	0.568 µM	–	–	–	–	–	–	–	–	–
Oc1cccc(-c2nc(N3CCOCC3)c3oc4ncccc4c3n2)c1 [PI-103]	0.0074 µM	–	–	–	–	–	–	–	–	–
C[C@@H]1CN(c2cc(-c3cnc(N)cc3C(F)(F)F)nc(N3CCOCC3)n2)C[C@H](C)O1	0.224 µM	–	–	–	–	–	–	–	–	–
Nc1cc(C(F)(F)F)c(-c2cc(N3CCOCC3)nc(Nc3ccc(N4CCOCC4)cc3)n2)cn1	0.026 µM	> 10 µM	8.36 µM	9.41 µM	3.48 µM	7.79 µM	1.77 µM	8.81 µM	6.91 µM	IC50 (SK-BR-3): 2.67 µM
C[C@@H]1CN(c2nc(-c3cnc(N)cc3C(F)(F)F)nc(N3C[C@H]4C[C@@H]3CO4)n2)C[C@H](C)O1	9.53 µM	–	–	–	–	–	–	–	–	–
Nc1cc(C(F)(F)F)c(-c2cc(N3C[C@H]4OCCO[C@@H]4C3)nc(N3CCOCC3)n2)cn1 (racemic)	0.375 µM	7.11 µM	4.33 µM	7.29 µM	2.86 µM	5.56 µM	3.24 µM	3.19 µM	5.33 µM	IC50 (Bel-7402): 6.43 µM; IC50 (PANC-1): 5.97 µM; IC50 (HT-1080): 5.64 µM; IC50 (A-431): 3.03 µM; IC50 (NCI-N87; Homo sapiens, NCI-N87, 72 h): 6.21 µM; IC50 (Huh-7): 6.29 µM; IC50 (SGC-7901): 4.78 µM
Nc1cc(C(F)(F)F)c(-c2cc(N3CCOCC3)nc(N3C[C@@H]4OCCO[C@@H]4C3)n2)cn1	0.117 µM	4.81 µM	4.57 µM	4.95 µM	1.76 µM	4.98 µM	2.51 µM	1.75 µM	4.31 µM	IC50 (Bel-7402): 5.82 µM; IC50 (PANC-1): 3.67 µM; IC50 (HT-1080): 4.84 µM; IC50 (A-431): 2.55 µM; IC50 (NCI-N87; Homo sapiens, NCI-N87, 72 h): 1.97 µM; IC50 (Huh-7): 4.84 µM; IC50 (SGC-7901): 3.75 µM
Nc1cc(C(F)(F)F)c(-c2cc(N3CCOCC3)nc(N3C[C@H]4OCCO[C@@H]4C3)n2)cn1	0.061 µM	15 µM	6.59 µM	7.47 µM	3.38 µM	6.4 µM	1.96 µM	6.34 µM	7.53 µM	IC50 (SK-BR-3): 3.47 µM
Nc1cc(C(F)(F)F)c(-c2cc(N3C[C@@H]4OCCO[C@@H]4C3)nc(N3CCOCC3)n2)cn1	0.896 µM	> 10 µM	–	–	–	–	–	> 10 µM	–	–
Nc1cc(C(F)(F)F)c(-c2cc(N3CCOCC3)nc(N3C[C@@H]4OCCO[C@H]4C3)n2)cn1	0.035 µM	–	–	–	–	–	–	–	–	IC50 (DU-145; du-145): 4.86 µM; IC50 (BGC-823; bgc-823): 2.79 µM; IC50 (SK-BR-3): 1.6 µM; IC50 (MCF7; mcf7): 3.82 µM; IC50 (U-937; u-937): 1.51 µM; IC50 (A549; a549): 2.49 µM; IC50 (MOLT-4; molt-4): 0.97 µM; IC50 (K562; k562): 2.56 µM; IC50 (HeLa; hela): 2.45 µM
C[C@@H]1CN(c2nc(-c3cnc(N)cc3C(F)(F)F)nc(N3C[C@@H](C)O[C@@H](C)C3)n2)C[C@H](C)O1	> 10 µM	–	–	–	–	–	–	–	–	–
C[C@@H]1CN(c2nc(-c3cnc(N)cc3C(F)(F)F)nc(N3C[C@@H]4OCCO[C@@H]4C3)n2)C[C@H](C)O1	> 10 µM	–	–	–	–	–	–	–	–	–
CS(=O)(=O)N1CCN(c2nc(-c3cnc(N)cc3C(F)(F)F)cc(N3CCOCC3)n2)CC1	0.023 µM	6.56 µM	3.64 µM	4.39 µM	1.99 µM	2.95 µM	1.11 µM	3.64 µM	4.04 µM	IC50 (SK-BR-3): 1.59 µM
C[C@@H]1CN(c2nc(N3C[C@@H](C)O[C@@H](C)C3)c3ccc(-c4cnc(N)cc4C(F)(F)F)cc3n2)C[C@H](C)O1	> 10 µM	–	–	–	–	–	–	–	–	–
Nc1cc(C(F)(F)F)c(-c2nc(N3CCOCC3)nc(N3C[C@H]4OCCO[C@@H]4C3)n2)cn1 (racemic)	0.032 µM	–	9.57 µM	8.15 µM	3.05 µM	4.03 µM	1.21 µM	–	–	IC50 (Bel-7402): 5.9 µM; IC50 (DU-145; du-145): 3.3 µM; IC50 (PANC-1): 6.23 µM; IC50 (HT-1080): 10 µM; IC50 (A-431): > 10 µM; IC50 (NCI-N87; nci-n87): 0.77 µM; IC50 (Huh-7): 5.66 µM; IC50 (K562; k562): > 10 µM; IC50 (SGC-7901): 4.46 µM; IC50 (HeLa; hela): > 10 µM
Nc1ncc(-c2cc(N3CCOCC3)nc(N3C[C@H]4OCCO[C@@H]4C3)n2)cn1 (racemic)	0.128 µM	–	–	–	–	–	–	–	–	–
CC(/C=C/C(=O)NO)=C\[C@@H](C)C(=O)c1ccc(N(C)C)cc1 [TRICHOSTATIN]	–	0.06 µM	0.07 µM	0.07 µM	0.04 µM	0.05 µM	0.02 µM	0.12 µM	0.09 µM	IC50 (Bel-7402): 0.1 µM; IC50 (PANC-1): 0.1 µM; IC50 (SK-BR-3): 0.05 µM; IC50 (HT-1080): 0.08 µM; IC50 (A-431): 0.18 µM; IC50 (NCI-N87; Homo sapiens, NCI-N87, 72 h): 0.06 µM; IC50 (Huh-7): 0.06 µM; IC50 (SGC-7901): 0.03 µM
C[C@@H]1CN(c2cc(-c3cnc(N)cc3C(F)(F)F)nc(N3C[C@@H]4OCCO[C@@H]4C3)n2)C[C@H](C)O1	5.75 µM	–	–	–	–	–	–	–	–	–
Nc1cc(C(F)(F)F)c(-c2ccc3c(N4CCOCC4)nc(N4CCOCC4)nc3c2)cn1	> 10 µM	–	–	–	–	–	–	–	–	–
